Screening data: PubChem BioAssay, Johns Hopkins Ion Channel Center
MrgX1 PAM: human MrgX1 positive allosteric modulation, primary screen; Q96LB2; MrgX1-HEK293, Fluo-4 calcium flux, FDSS; stronger effect = higher value; B-score at 10 µM; 0.63% of 310,000 active;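 active means plate-corrected calcium response at least 3 library SD above typical, normal starting fluorescence, not activating the receptor alone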;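 further: compound read alongside a low EC10 to EC30 dose of BAM8-22 agonist; peak minus trough fluorescence over baseline measured at the second addition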
RGS4 pot: RGS4 potentiation or activation | B-score at 10 µM | 0.92% of 310,000 active | AID 463111 | HEK293 M3R/inducible RGS4, carbachol calcium flux Fluo4; stronger effect = lower value;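 active means B-score of the integrated calcium signal more than 4 SD below the library mean, with starting fluorescence not abnormally high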;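 further: negative B-score means reduced calcium response which marks RGS4 activation or potentiation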
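Also added: carbachol at ECmax as muscarinic agonist stimulus; Assay system: HEK293 cells with stable M3R and inducible RGS4; Timing: overnight RGS4 induction, 30 min dye load 37 °C, 20 min compound RT; Measured by: Fluo4-AM (2 µM) calcium-flux fluorescence, kinetic read.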
RGS4 inh: human RGS4 inhibition; AID 463165; B-score at 10 µM; 0.45% of 310,000 active; P49798; HEK293 M3R/RGS4 inducible, Fluo-4 calcium flux; stronger effect = higher value; triggered by carbachol at its EC20;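 active means B-score, a plate-corrected calcium signal, over three deviations above library mean, with baseline fluorescence within five deviations of library mean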;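 further: RGS4 expression induced by doxycycline in cells with stable M3 receptor; B-score is computed from the integrated fluorescence ratio over baseline after carbachol; higher B-score means a larger calcium signal and so more RGS4 inhibition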
Target sequence (P49798 whole entry, looked up): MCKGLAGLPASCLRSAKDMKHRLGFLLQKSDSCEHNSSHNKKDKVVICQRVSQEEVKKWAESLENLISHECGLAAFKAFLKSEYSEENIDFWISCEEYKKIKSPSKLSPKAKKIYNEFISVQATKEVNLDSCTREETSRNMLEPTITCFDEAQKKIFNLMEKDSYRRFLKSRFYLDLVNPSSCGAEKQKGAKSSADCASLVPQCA
MrgX1 ag: human MrgX1 receptor agonism, primary screen; Q96LB2; MrgX1-HEK293 cells, Fluo-4 calcium fluorescence, agonist mode; stronger effect = higher value; B-score at 10 µM; 0.44% of 310,000 active; AID 588627;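 active means calcium response B-score plate-corrected fluorescence ratio at least 3 library SD, with starting fluorescence B-score inside 5 SD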
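Material: HEK293 cells stably expressing human MrgX1 receptor | Quantity: 15,000 cells per well | Times: Cells plated overnight, dye loaded 0.5 h 37 °C, 0.5 h room temperature | Measured by: Kinetic Fluo-4 NW fluorescence of intracellular calcium | Control set: Positive and negative controls per plate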
MrgX1 antag: human MrgX1 receptor antagonism, primary screen; Q96LB2; MRGX1-HEK293 calcium flux, Fluo-4, BAM8-22 antagonism; stronger effect = lower value; B-score at 10 µM; 1.3% of 310,000 active; AID 588676;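 active means calcium-response B-score plate-corrected more than 3 library SD below zero, starting fluorescence within 5 deviations, no agonist response on first addition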;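 further: peak minus trough fluorescence over baseline after final BAM8-22 challenge near maximal dose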
RGS4 block valid: validation of RGS4 inhibitors. shares compounds with RGS4 inh. calcium response, % at 10 µM. HEK293 M3R/RGS4, carbachol calcium Fluo-4 fluorescence; carbachol added at its EC20; 0 = buffer wells, 100 = carbachol control. 65% of 1,700 active;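 active means duplicate-averaged calcium response above the buffer-only control mean plus 5 SD of those controls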;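 further: integrated fluorescence ratio F max minus min over baseline F0; higher response in RGS4-induced cells means RGS4 inhibition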
RGS4 uninduced: checks RGS4 inhibitor effects in non-induced HEK293 M3R cells; shares compounds with RGS4 inh; carbachol calcium Fluo-4; submaximal (EC20) carbachol stimulus; buffer wells 0%, carbachol control wells 100%; activity (percent), % at 10 µM; 20% of 1,900 active; AID 493000; call rule not given here;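 further: RGS4 induction absent so cells express M3R without RGS4; higher means more calcium signal and flags a non-specific hit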
RGS4 inh ctr2: second counter-screen for RGS4 inhibitors: non-induced cells without carbachol; shares compounds with RGS4 inh; HEK293 M3R/RGS4 non-induced, Fluo-4 calcium, no carbachol; normalised: buffer wells 0%, carbachol wells 100%; calcium response (agonist-mode artifact), % at 10 µM; 22% of 1,900 active; AID 493001;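 active means duplicate-averaged calcium rise in uninduced cells above buffer wells' mean plus 5 SD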
* = called active by the depositor; i = inactive; . = not tested or not shown. This is a sample that favours compounds with a hit; in the whole collection about 3.5% have one here.

SMILES | MrgX1 PAM | RGS4 pot | RGS4 inh | MrgX1 ag | MrgX1 antag | RGS4 block valid | RGS4 uninduced | RGS4 inh ctr2
NC(=O)c1cc2ccc(O)cc2oc1=Nc1ccccc1 | . | i | i | . | . | i | i | i
CCc1sc(C(C2C(=O)CC(C)(C)CC2=O)C2C(=O)CC(C)(C)CC2=O)cc1[N+](=O)[O-] | i | i | 30* | 52* | i | 30%* | i | 121%*
Cc1ccc(N2CCN(C(=O)c3ccccc3NC(=O)C3CC=CCC3C(=O)O)CC2)cc1 (stereo not drawn) | i | i | i | i | i | . | . | .
Oc1cccnc1CCc1ccccc1 | i | i | i | i | i | . | . | .
COCCCNC(=O)c1ccc2c(c1)nc(C)n2-c1cccc(C)c1 | i | i | i | i | i | . | . | .
Cc1ccccc1NCC(=O)N/N=C/c1c(C)c(C(=O)c2ccc(Cl)cc2)n2ccccc12 | i | i | i | i | i | i | i | 31%*
Cc1csc(NC(=O)CSc2nc(=O)n(CCN(C)C)c3c2CCCC3)n1 | i | i | i | i | i | . | . | .
O=c1[nH][nH]c(-c2ccccc2O)c1C(C[N+](=O)[O-])c1ccc(Br)cc1 (stereo not drawn) | i | i | 15* | i | i | 32%* | 36%* | 20%*
Nn1c(=O)[nH]c2c([nH]c3ccccc32)c1=O | i | i | 5.9* | i | i | i | i | i
O=[N+]([O-])c1ccccc1-c1cc(-c2ccccc2O)n[nH]1 | i | i | i | i | i | i | i | i
COc1cc(/C=C2\SC(=Nc3ccc(N4CCOCC4)cc3)N(C)C2=O)ccc1OC(C)C(=O)O (stereo not drawn) | i | i | 6.1* | i | i | 7.5%* | i | i
Cc1ccc(NC(=O)CN2C(=O)C3CC=C(Cl)CC3C2=O)cc1 (stereo not drawn) | i | i | i | i | i | . | . | .
NC(=S)N/N=C/c1ccc(-n2nncc2-c2ccc(Cl)cc2)cc1 | i | i | 39* | i | i | 23%* | 64%* | i
COc1cc2c(cc1OC)-c1nnc(-c3cccs3)n1C(C)(C)C2 | i | i | i | i | i | . | . | .
c1ccc(-c2nc(N3CCN(c4ccccc4)CC3)nc(-n3ccnc3)n2)cc1 | i | i | i | i | i | . | . | .
COc1ccc(C(=O)NCCN2C(=O)S/C(=C\c3cccnc3)C2=O)cc1[N+](=O)[O-] | i | i | i | i | i | i | i | i
CN(CC(=O)Nc1ccccc1Br)C(=O)c1ccccc1-c1nc2ccccc2s1 | i | i | i | i | i | . | . | .
COc1cc(/C=C2\SC(=S)N(C(C(=O)O)c3ccccc3)C2=O)ccc1O (stereo not drawn) | i | i | i | i | i | . | . | .
COc1cccc(/C=C(/C(=O)OCC(=O)NC2CCCCCCC2)c2ccccc2)c1 | i | i | 5* | i | i | i | i | 7.0%*
OCCN(CCO)c1ccc(C(c2ccccc2Cl)c2ccc(N(CCO)CCO)cc2Cl)c(Cl)c1 | i | i | i | i | i | i | i | 15%*
O=C1/C(=C\c2cccc(O)c2)SC(=S)N1Cc1ccccc1 | i | i | i | i | i | i | i | i
COC(=O)C1=C(CS(=O)(=O)c2ccccc2)NC(=O)NC1c1ccc(OC)c(OC)c1 (stereo not drawn) | i | i | i | i | i | i | i | i
